Activity calls are given as the source filed them. The calls are words filed in the database; no cut-off is given here.
Assays:
[1] = species on record: Homo sapiens; test: Selectivity ratio of Ki for human kappa opioid receptor over Ki for human delta opioid receptor
[2] = target: T1, Kappa-type opioid receptor (Homo sapiens, UniProt P41145); test: Agonist activity at human kappa-opioid receptor expressed in CHO cells assessed as stimulation of [35S]GTPgammaS binding after 60 mins by scintillation counting; assay type: functional, cell-based
T1 sequence (P41145 whole entry): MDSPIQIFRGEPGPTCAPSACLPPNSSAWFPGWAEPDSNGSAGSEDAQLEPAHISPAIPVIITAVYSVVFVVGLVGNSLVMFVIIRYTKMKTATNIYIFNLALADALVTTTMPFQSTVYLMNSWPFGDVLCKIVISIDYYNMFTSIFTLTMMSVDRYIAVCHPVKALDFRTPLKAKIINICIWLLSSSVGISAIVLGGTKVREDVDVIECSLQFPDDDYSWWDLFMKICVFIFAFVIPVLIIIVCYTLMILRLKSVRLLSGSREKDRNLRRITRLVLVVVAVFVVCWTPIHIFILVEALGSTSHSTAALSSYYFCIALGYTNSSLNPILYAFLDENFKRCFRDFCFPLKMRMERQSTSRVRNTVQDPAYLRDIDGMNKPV
How it was run: (§1)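 Membranes from CHO cells stably expressing human κ or μ opioid receptor were incubated with 12 compound concentrations in 50 mM Tris-HCl pH 7.4 with 3 μM GDP, 3 mM MgCl2, 0.2 mM EGTA and 100 mM NaCl. [35S]GTPγS was 0.08 nM final, 60 min at 30°C, and 10 μM GTPγS gave nonspecific binding. Samples were filtered and counted. EC50 and Emax (% stimulation over basal) came from three experiments in triplicate.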

[3] = target: T2, Mu-type opioid receptor (Homo sapiens, UniProt P35372); test: Antagonist activity at human mu-opioid receptor expressed in CHO cells assessed as inhibition of DAMGO-induced [35S]GTPgammaS binding after 60 mins by scintillation counting relative to control; assay type: functional, cell-based
T2 sequence (P35372 whole entry): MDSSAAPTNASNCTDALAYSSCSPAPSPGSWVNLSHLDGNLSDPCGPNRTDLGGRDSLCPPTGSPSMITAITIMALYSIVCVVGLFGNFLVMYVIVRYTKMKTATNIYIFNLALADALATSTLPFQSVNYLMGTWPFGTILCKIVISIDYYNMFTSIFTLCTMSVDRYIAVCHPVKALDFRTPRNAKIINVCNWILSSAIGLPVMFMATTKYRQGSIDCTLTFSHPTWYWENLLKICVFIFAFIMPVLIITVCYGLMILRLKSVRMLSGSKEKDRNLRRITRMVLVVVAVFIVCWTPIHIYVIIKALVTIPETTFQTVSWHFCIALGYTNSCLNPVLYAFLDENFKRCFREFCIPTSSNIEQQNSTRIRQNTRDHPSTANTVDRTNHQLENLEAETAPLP
How it was run: (§2)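 Human μ receptor CHO membranes were incubated with 200 nM DAMGO to drive [35S]GTPγS (0.08 nM) binding, with 12 compound concentrations up to 10 μM, in Tris pH 7.4/GDP/MgCl2/EGTA/NaCl buffer, 60 min at 30°C. Nonspecific binding was with 10 μM GTPγS. Samples were filtered and counted.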

[4] = target: T2, Mu-type opioid receptor; test: Agonist activity at human mu-opioid receptor expressed in CHO cells assessed as stimulation of [35S]GTPgammaS binding after 60 mins by scintillation counting; assay type: functional, cell-based; how it was run: as §1
[5] = target: T1, Kappa-type opioid receptor; test: Antagonist activity at human kappa-opioid receptor expressed in CHO cells assessed as inhibition of U69593-induced [35S]GTPgammaS binding after 60 mins by scintillation counting; assay type: functional, cell-based
[6] = target: Delta-type opioid receptor (Homo sapiens, UniProt P41143); test: Displacement of [3H]naltrindole from human delta-opioid receptor expressed in CHO cells after 3 hrs by scintillation counting; assay type: cell-based
Chain of Delta-type opioid receptor (P41143 whole entry): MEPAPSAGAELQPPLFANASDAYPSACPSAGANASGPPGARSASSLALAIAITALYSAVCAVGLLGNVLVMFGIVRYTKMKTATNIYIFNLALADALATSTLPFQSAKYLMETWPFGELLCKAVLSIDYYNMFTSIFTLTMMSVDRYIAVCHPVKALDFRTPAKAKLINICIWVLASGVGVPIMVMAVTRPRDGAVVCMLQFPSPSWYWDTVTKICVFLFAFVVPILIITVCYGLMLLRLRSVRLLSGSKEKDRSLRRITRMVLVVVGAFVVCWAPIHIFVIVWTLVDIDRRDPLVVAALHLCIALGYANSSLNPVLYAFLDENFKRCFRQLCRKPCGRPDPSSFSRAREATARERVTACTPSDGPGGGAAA

[7] = target: T1, Kappa-type opioid receptor; test: biochemical; assay type: cell-based, CHO
[8] = target: T2, Mu-type opioid receptor; test: biochemical; assay type: cell-based, CHO
[9] = target: T2, Mu-type opioid receptor; test: Antagonist activity at human mu-opioid receptor expressed in CHO cells assessed as inhibition of DAMGO-induced [35S]GTPgammaS binding after 60 mins by scintillation counting; assay type: functional, cell-based; how it was run: as §2
[10] = target: T2, Mu-type opioid receptor; test: Agonist activity at human mu-opioid receptor expressed in CHO cells assessed as stimulation of [35S]GTPgammaS binding after 60 mins by scintillation counting relative to control; assay type: functional, cell-based; how it was run: as §1
[11] = target: T1, Kappa-type opioid receptor; test: Agonist activity at human kappa-opioid receptor expressed in CHO cells assessed as stimulation of [35S]GTPgammaS binding after 60 mins by scintillation counting relative to control; assay type: functional, cell-based; how it was run: as §1
[12] = target: T1, Kappa-type opioid receptor; test: Antagonist activity at human kappa-opioid receptor expressed in CHO cells assessed as inhibition of U69593-induced [35S]GTPgammaS binding after 60 mins by scintillation counting relative to control; assay type: functional, cell-based
[13] = species on record: Homo sapiens; test: Selectivity ratio of Ki for human kappa opioid receptor over Ki for human mu opioid receptor
[14] = target: T2, Mu-type opioid receptor; test: Antagonist activity at human mu-opioid receptor expressed in CHO cells assessed as inhibition of DAMGO-induced [35S]GTPgammaS binding at 10 uM after 60 mins by scintillation counting relative to control; assay type: functional, cell-based; how it was run: as §2
[15] = target: T2, Mu-type opioid receptor; test: Antagonist activity at human mu-opioid receptor expressed in CHO cells assessed as inhibition of DAMGO-induced [35S]GTPgammaS binding at 10 uM after 60 mins by scintillation counting; assay type: functional, cell-based; how it was run: as §2

| SMILES | Ratio Ki [1] | EC50 [2] [nM] | Imax [3] [%] | EC50 [4] [nM] | IC50 ([5]; read-out: IC50) [nM] | Ki [6] [nM] | Ki [7] [nM] | Ki [8] [nM] | IC50 [9] [nM] | Emax [10] [%] | Emax [11] [%] | Imax [12] | Ratio Ki [13] | IC50 ([5]; cho) | inhibition [14] [%] | inhibition [15] |
| --- | --- | --- | --- | --- | --- | --- | --- | --- | --- | --- | --- | --- | --- | --- | --- | --- |
| C=CCN1CC[C@]23c4c5ccc(OC(=O)CCCCCCCCC(=O)Oc6ccc7c(c6)[C@@]68CCCC[C@@]6(O)[C@@H](C7)N(CC6CCC6)CC8)c4O[C@H]2C(=O)CC[C@@]3(O)[C@H]1C5 | 130 | 12 | 73 | 2 | 49 | 35 | 0.28 | 0.82 | 34 | 19 | 74 | 35% | 3 |  |  |  |
| c1c2c(cc3sc(NCCCCCCCCCCNc4nc5cc6c(cc5s4)C[C@@H]4[C@@H]5CCCC[C@]65CCN4CC4CC4)nc13)C[C@@H]1[C@@H]3CCCC[C@]23CCN1CC1CC1 | 140 | 7.3 | 71 | 22 |  | 39 | 0.27 | 2.5 | 390 | 38 | 130 | inactive | 9 | Not Active |  |  |
| O=C(/C=C/C(=O)Oc1ccc2c(c1)[C@@]13CCCC[C@H]1[C@@H](C2)N(CC1CCC1)CC3)Oc1ccc2c(c1)[C@@]13CCCC[C@H]1[C@@H](C2)N(CC1CCC1)CC3 | 120 |  |  |  |  |  |  |  |  |  |  |  | 3 |  |  |  |
| Nc1nc2cc3c(cc2s1)C[C@@H]1[C@@H]2CCCC[C@]32CCN1CC1CC1 | 592 |  |  |  |  |  |  |  |  |  |  |  | 31 |  |  |  |
| CO[C@@]12CCCC[C@@]13CCN(CC1CCC1)[C@@H]2Cc1ccc(OC(=O)CCCCCCCCC(=O)Oc2ccc4c(c2)[C@@]25CCCC[C@@]2(OC)[C@@H](C4)N(CC2CCC2)CC5)cc13 | 50 | 2.4 | 44 | 1.8 | 17 | 13 | 0.37 | 0.26 | 260 | 42 | 83 | 43% | 1 |  |  |  |
| O=C(CCCCCCCCC(=O)Oc1ccc2c(c1)[C@@]13CCCC[C@@]1(O)[C@@H](C2)N(CC1CCC1)CC3)Oc1ccc2c(c1)[C@@]13CCCC[C@H]1[C@@H](C2)N(CC1CCC1)CC3 | 110 | 0.84 | 50 | 1.2 | 3.7 | 8 | 0.073 | 0.089 | 3.4 | 46 | 100 | 23% | 1 |  |  |  |
| CO[C@@]12CCCC[C@@]13CCN(CC1CCC1)[C@@H]2Cc1ccc(OC(=O)CCCCCCCCC(=O)OCc2ccccc2)cc13 | 93 | 2.1 | 28 | 1.7 | 6.4 | 14 | 0.23 | 0.15 | 7.6 | 54 | 90 | 30% | 1 |  |  |  |
| CO[C@@]12CCCC[C@@]13CCN(CC1CCC1)[C@@H]2Cc1ccc(O)cc13 | 58 | 2.8 | 50 | 3.6 | 22 | 8.1 | 0.2 | 0.14 | 9.3 | 50 | 90 | 37% | 1 |  |  |  |
| O=C(CCCCCCCCC(=O)Oc1ccc2c(c1)[C@@]13CCCC[C@H]1[C@@H](C2)N(CC1CCC1)CC3)Oc1ccc2c(c1)[C@@]13CCCC[C@H]1[C@@H](C2)N(CC1CCC1)CC3 | 90 |  |  |  |  |  |  |  |  |  |  |  | 2 |  |  |  |
| O=C(CCCCCCCCC(=O)Nc1nc2cc3c(cc2s1)C[C@@H]1[C@@H]2CCCC[C@]32CCN1CC1CC1)Nc1nc2cc3c(cc2s1)C[C@@H]1[C@@H]2CCCC[C@]32CCN1CC1CC1 | 460 | 5.5 |  | 130 |  | 170 | 0.37 | 8.8 |  | 25 | 130 | inactive | 24 | Not Active | 74 | inactive |
| C=CCN1CC[C@]23c4c5ccc(OC(=O)CCCCCCCCC(=O)Oc6ccc7c(c6)[C@@]68CCCC[C@@]6(OC)[C@@H](C7)N(CC6CCC6)CC8)c4O[C@H]2C(=O)CC[C@@]3(O)[C@H]1C5 | 280 | 18 | 45 | 10 | 7.7 | 39 | 0.14 | 0.55 | 19 | 62 | 80 | 33% | 4 |  |  |  |

Reference: ChEMBL document CHEMBL1772956, “Synthesis and binding affinity of novel mono- and bivalent morphinan ligands for κ, μ, and δ opioid receptors” (Bioorg Med Chem, 2011)
